The test system of series [1] is Human immunodeficiency virus 1. The series is described as follows: Antiviral activity against HIV1 NL4.3 infected in human CEM-GFP cells assessed as inhibition p24 antigen production at non cytotoxic concentration after 8 days by ELISA. The format is functional. The essentials: (§1)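 CEM-GFP T cells carry a stably integrated LTR-driven GFP gene that is trans-activated by Tat on infection. Cells were infected with HIV-1 NL4.3 at MOI 0.05 and incubated with compound for up to 8 days post infection. Viral p24 was read by ELISA. Line 2 was tested at each compound's non-cytotoxic concentration. IC50 is 50% protection from virus, n = 3.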

Series [2] in a line: Cytotoxicity against human CEM cells expressing green fluorescent protein assessed as oncytotoxic concentration by MTT assay. The format is cell-based, CCRF-CEM. As to conditions: read-out: Activity. In outline: (§2)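 MTT cell viability assay in CEM-GFP cells. CC50 is the concentration reducing proliferation by 50%, n = 3. The non-cytotoxic concentration was chosen from these MTT results for the antiviral testing.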

The subject of series [3] is Human immunodeficiency virus 1. The series is described as follows: Antiviral activity against HIV1 NL4.3 infected in human CEM-GFP cells assessed as inhibition p24 antigen production after 8 days by ELISA. The format is functional, organism-based. To be noted: Human immunodeficiency virus 1, NL4.3, CEM-GFP, 192 h. In outline:
as §1

A short description of series [4]: Cytotoxicity against human CEM cells expressing green fluorescent protein by MTT assay. The class given is cell-based, CCRF-CEM. In outline:
as §2

The nature of series [5]: Therapeutic index, ratio of CC50 for human CEM cells expressing green fluorescent protein to IC50 for HIV1 NL4.3. The class given is cell-based, CCRF-CEM. To be noted: read-out: TI. In outline: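 Therapeutic index is CC50 (MTT proliferation in CEM-GFP cells, n = 3) divided by IC50 (p24 ELISA protection of HIV-1 NL4.3-infected CEM-GFP cells, n = 3).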

The structures appear in SMILES notation. pIC50: −log10 of the molar value. Calls of active or inactive are those of the source. No cut-off for these calls is given here.

As to `COC(=O)c1cc2c3ccccc3n3c(=O)ccc(n1)c23`, the inhibition entry in series [1] was “inactive”. Also, the MNTC in series [2] is 3.59 µM.
Regarding `Cc1nc(C(=O)N2CCSCC2)cc2c3ccccc3n(Cc3ccccc3)c12`, in series [1], the inhibition result was “inactive”. The MNTC in series [2] was 6.22 µM.
For `CC1=NC(C(=O)O)Cc2c1[nH]c1ccccc21` (centres undefined), the “inhibition (INH)” value in series [1] was determined as 16.48%. The MNTC in series [2] turned out to be 17.5 µM.
For the molecule `COC(=O)c1cc2c3ccccc3n(C)c2c(C)n1`, in series [1], the inhibition entry was “inactive”. Further, the MNTC in series [2] came to 19.7 µM.
In the case of `CCCCn1c2c(c3ccccc31)CC(CCCC)(C(=O)OC)N=C2C` (centres undefined), in series [1], the inhibition result was “inactive”. Moreover, in series [2], the MNTC is 14.1 µM.
As to `Cc1cn([C@H]2C[C@H](N=[N+]=[N-])[C@@H](CO)O2)c(=O)[nH]c1=O` [ZIDOVUDINE], the pIC50 in series [3] was 5.98. In addition, the midpoint of cytotoxicity in series [4], the CC50, lay at 23 µM.
On to `CCCCn1c2ccccc2c2cc(C(=O)OC)nc(C)c21`, for which the inhibition entry in series [1] was “inactive”. Moreover, the MNTC in series [2] turned out to be 1.69 µM.
The like results for `C#CCn1c2ccccc2c2cc(C(=O)N3CCSCC3)nc(C)c21` were, in that order, “inactive” and 21.5 µM.
For `CC(C)=CCn1c2ccccc2c2cc(C(=O)N3CCSCC3)nc(C)c21`, the inhibition entry in series [1] was “inactive”. Further, the MNTC in series [2] is 19.8 µM.
On to `CCCn1c2ccccc2c2cc(C(=O)OC)nc(C)c21`, for which the inhibition result in series [1] is “inactive”. Besides, the MNTC in series [2] was determined as 3.54 µM.
Turning to `Cc1nc(C(=O)N2CCSCC2)cc2c1[nH]c1ccccc12`, in series [1], the “inhibition (INH)” value is recorded as 16.9%. The MNTC in series [2] turned out to be 1.61 µM.
For `COC(=O)c1cc2c([nH]c3ccccc32)c(C=O)n1`, the pIC50 in series [3] is 5.54. This molecule also registered a CC50 in series [4] of 20.3 µM. In addition, the selectivity ratio in series [5] was 7. Besides, the MNTC in series [2] stood at 9.83 µM.
`COC(=O)c1cc2c([nH]c3ccccc32)c(C)n1`: the “inhibition (INH)” value in series [1] is reported as 21.3%. In addition, the MNTC in series [2] was 4.17 µM.
With `Cc1nc(C(=O)N2CCSCC2)cc2c3ccccc3n(Cc3ccc(F)cc3)c12`, the inhibition result in series [1] was “inactive”. Besides, the MNTC in series [2] worked out at 23.8 µM.
As to `CCCCn1c2ccccc2c2cc(C(=O)N3CCSCC3)nc(C)c21`, in series [1], the inhibition result was “inactive”. The MNTC in series [2] came out at 1.36 µM.
Turning to `Cc1nc(C(=O)N2CCOCC2)cc2c1[nH]c1ccccc12`, the inhibition result in series [1] is “inactive”. In addition, the MNTC in series [2] was 27.1 µM.
The like results for `Cc1nc(C(=O)N2CCCCC2)cc2c1[nH]c1ccccc12` were, in that order, “inactive” and 1.71 µM.
Regarding `COC(=O)C1Cc2c([nH]c3ccccc23)C(C)=N1` (centres undefined), the “inhibition (INH)” value in series [1] is listed as 17.26%. Also, the MNTC in series [2] came to 18.6 µM.
Regarding `COC(=O)c1cc2c3ccccc3n(Cc3ccccc3)c2c(C)n1`, the inhibition result in series [1] was “inactive”. Besides, in series [2], the MNTC was 15.1 µM.
The like results for `CCn1c2ccccc2c2cc(C(=O)OC)nc(C)c21` were, in that order, “inactive” and 3.73 µM.
Regarding `CCCCC1(C(=O)OC)Cc2c([nH]c3ccccc23)C(C)=N1` (centres undefined), the “inhibition (INH)” value in series [1] is on record as 12.17%. Also, the MNTC in series [2] was 8.39 µM.

(Values after ChEMBL document CHEMBL1208742, “Synthesis and evaluation of beta-carboline derivatives as inhibitors of human immunodeficiency virus” (Bioorg Med Chem Lett, 2010).)
